Results reported in ChEMBL document CHEMBL4823250, “Discovery of thalidomide-based PROTAC small molecules as the highly efficient SHP2 degraders” (Eur J Med Chem, 2021).
Activity calls are given as the source filed them. The rule behind the calls is not given here.

Key:
[1] = biological target: T1, Protein cereblon/Tyrosine-protein phosphatase non-receptor type 11 (Homo sapiens, UniProt Q06124+Q96SW2); assay: Protac activity at SHP2/CRBN in human MV4-11 cells assessed as SHP2 degradation at 8 nM measured after 12 hrs by Western blot analysis relative to control; type: cell-based
In short: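 MV4-11 cells (IMDM, 10% FBS, 37 °C, 5% CO2) plated at 1.0×10^6 cells/well and exposed 12 h to 8 or 200 nM. Lysis in RIPA with protease inhibitors, then SDS-PAGE, nitrocellulose transfer and anti-human SHP2 immunoblot. SHP2 signal normalized to GAPDH and percent degradation quantified by densitometry. Reported as the average of two independent measurements.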
Target sequence in this assay (Q96SW2 whole entry partner, one chain of several): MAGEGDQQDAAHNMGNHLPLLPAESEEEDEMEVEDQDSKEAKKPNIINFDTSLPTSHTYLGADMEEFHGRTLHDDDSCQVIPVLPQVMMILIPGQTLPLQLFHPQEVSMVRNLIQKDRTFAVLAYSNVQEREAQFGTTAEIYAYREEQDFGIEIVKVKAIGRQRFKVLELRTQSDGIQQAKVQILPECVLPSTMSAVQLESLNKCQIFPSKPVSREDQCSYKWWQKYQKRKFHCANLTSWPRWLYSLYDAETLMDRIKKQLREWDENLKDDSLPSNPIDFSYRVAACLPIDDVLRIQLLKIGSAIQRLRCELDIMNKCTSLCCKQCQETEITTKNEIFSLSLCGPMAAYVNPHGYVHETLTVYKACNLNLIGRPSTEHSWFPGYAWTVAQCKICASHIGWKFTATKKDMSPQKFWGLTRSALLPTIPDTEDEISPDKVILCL

MV4-11 [2] = assay: Induction of apoptosis in human MV4-11 cells assessed as early apoptotic cells at 200 nM measured after 48 hrs by Annexin V/FITC-PI staining based flowcytometry assay (reference value: 2.99%); type: functional
MV4-11 [3] = assay: Antiproliferative activity against human MV4-11 cells assessed as inhibition of cell proliferation measured after 72 hrs by MTS assay; type: functional, cell-based; conditions: MV4-11, 72 h
In short: (§1)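 MV4;11 (ATCC, STR-authenticated) in IMDM with 10% FBS, penicillin/streptomycin, 37 °C, 5% CO2. Seeded at 1.0–4.0 × 10^4 cells/well, rested 2 h, then exposed to 0.01% DMSO or graded compound concentrations for 72 h. MTS/PMS added for 2–4 h. IC50 from sigmoidal variable-slope nonlinear regression; mean ± SEM of at least three separate assays, each in triplicate.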

[4] = biological target: T1, Protein cereblon/Tyrosine-protein phosphatase non-receptor type 11; assay: Protac activity at SHP2/CRBN in human MV4-11 cells assessed as SHP2 degradation at 100 nM measured after 6 hrs by Western blot analysis relative to control; type: cell-based
Target sequence in this assay (Q96SW2 whole entry partner, one chain of several): as above

[5] = biological target: T2, Tyrosine-protein phosphatase non-receptor type 11 (Homo sapiens, UniProt Q06124); assay: Inhibition of human SHP2 catalytic activity
T2 sequence (Q06124 whole entry): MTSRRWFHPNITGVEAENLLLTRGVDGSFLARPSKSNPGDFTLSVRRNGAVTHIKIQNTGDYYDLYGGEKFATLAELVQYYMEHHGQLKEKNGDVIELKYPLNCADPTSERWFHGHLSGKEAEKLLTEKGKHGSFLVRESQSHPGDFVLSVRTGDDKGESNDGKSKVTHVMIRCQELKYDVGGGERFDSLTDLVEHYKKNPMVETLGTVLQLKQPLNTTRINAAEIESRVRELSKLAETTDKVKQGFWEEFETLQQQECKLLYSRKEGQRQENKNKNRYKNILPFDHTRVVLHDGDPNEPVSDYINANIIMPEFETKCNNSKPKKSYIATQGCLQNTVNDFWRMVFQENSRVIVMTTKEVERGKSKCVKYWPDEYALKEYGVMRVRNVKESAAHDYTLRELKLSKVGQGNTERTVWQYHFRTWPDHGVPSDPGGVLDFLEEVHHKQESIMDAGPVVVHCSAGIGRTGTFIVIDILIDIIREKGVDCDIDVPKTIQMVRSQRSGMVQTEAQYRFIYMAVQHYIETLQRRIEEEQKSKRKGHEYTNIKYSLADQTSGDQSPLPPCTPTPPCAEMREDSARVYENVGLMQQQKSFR

MV4-11 [6] = assay: Induction of apoptosis in human MV4-11 cells assessed as necrotic cells at 200 nM measured after 48 hrs by Annexin V/FITC-PI staining based flowcytometry assay (reference value: 0.07%); type: functional
MV4-11 [7] = assay: Cytotoxicity against CRBN knock out human MV4-11 cells assessed as cell viability measured after 72 hrs by MTS assay; type: cell-based; conditions: MV4-11, 72 h
In short: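 MV4;11 cells with CRBN knocked out, cultured in IMDM with 10% FBS, penicillin/streptomycin, 37 °C, 5% CO2. Seeded at 1.0–4.0 × 10^4 cells/well, rested 2 h, then given 0.01% DMSO or graded compound concentrations for 72 h. Viability by MTS/PMS over 2–4 h. IC50 from sigmoidal variable-slope fit; mean ± SEM of ≥3 assays in triplicate.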

[8] = biological target: T1, Protein cereblon/Tyrosine-protein phosphatase non-receptor type 11; assay: Protac activity at SHP2/CRBN in human MV4-11 cells assessed as induction of SHP2 degradation measured after 12 hrs by Western blot analysis; type: cell-based
In short: (§2)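 MV4-11 cells, 1.0×10^6 cells/well, treated 12 h across a concentration series. Lysed in RIPA plus protease inhibitors, separated by SDS-PAGE onto nitrocellulose and immunoblotted for SHP2 with GAPDH as loading control. Band intensities normalized to GAPDH; DC50 derived from the quantified SHP2 levels.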
Target sequence in this assay (Q96SW2 whole entry, one chain of several): as the sequence (Q96SW2 whole entry partner, one chain of several) above

MV4-11 [9] = assay: Induction of apoptosis in human MV4-11 cells assessed as viable cells at 600 nM measured after 48 hrs by Annexin V/FITC-PI staining based flowcytometry assay (reference value: 91%); type: functional
MV4-11 [10] = assay: Induction of apoptosis in human MV4-11 cells assessed as necrotic cells at 600 nM measured after 48 hrs by Annexin V/FITC-PI staining based flowcytometry assay (reference value: 0.07%); type: functional
MV4-11 [11] = assay: Induction of apoptosis in human MV4-11 cells assessed as viable cells at 70 nM measured after 48 hrs by Annexin V/FITC-PI staining based flowcytometry assay (reference value: 91%); type: functional
[12] = biological target: T1, Protein cereblon/Tyrosine-protein phosphatase non-receptor type 11; assay: Protac activity at SHP2/CRBN in human MV4-11 cells assessed as SHP2 degradation at 100 nM measured after 24 hrs by Western blot analysis relative to control; type: cell-based
Target sequence in this assay (Q96SW2 whole entry partner, one chain of several): as the sequence (Q96SW2 whole entry partner, one chain of several) above

MV4-11 [13] = assay: Induction of apoptosis in human MV4-11 cells assessed as viable cells at 200 nM measured after 48 hrs by Annexin V/FITC-PI staining based flowcytometry assay (reference value: 91%); type: functional
MV4-11 [14] = assay: Induction of apoptosis in human MV4-11 cells assessed as late apoptotic cells at 70 nM measured after 48 hrs by Annexin V/FITC-PI staining based flowcytometry assay (reference value: 5.95%); type: functional
MV4-11 [15] = assay: Induction of apoptosis in human MV4-11 cells assessed as necrotic cells at 70 nM measured after 48 hrs by Annexin V/FITC-PI staining based flowcytometry assay (reference value: 0.07%); type: functional
[16] = biological target: T1, Protein cereblon/Tyrosine-protein phosphatase non-receptor type 11; assay: Protac activity at SHP2/CRBN in human MV4-11 cells assessed as decrease in SHP2 protein level measured after 12 hrs by Western blot analysis; type: cell-based; conditions: dose 8-500 nM; in short: as §2
Target sequence in this assay (Q96SW2 whole entry partner, one chain of several): as the sequence (Q96SW2 whole entry partner, one chain of several) above

MV4-11 [17] = assay: Cell cycle arrest in human MV4-11 cells assessed as accumulation at G1 phase measured after 24 hrs by PI staining based flow cytometry assay; type: functional
In short: (§3)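 MV4-11 cells treated 24 h, then washed twice in cold PBS and fixed in ethanol overnight at 4 °C. Stained with propidium iodide plus RNase for 15 min at 37 °C. Cell-cycle distribution measured by flow cytometry.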

[18] = biological target: T3, Tyrosine-protein phosphatase non-receptor type 11 (Homo sapiens) (UniProt Q06124); assay: Induction of SHP2 degradation in CRBN knock out human MV4-11 cells at 8 to 200 nM measured after 12 hrs by Western blot analysis; type: cell-based; conditions: dose 8-200 nM
T3 sequence (whole entry): T2 sequence (Q06124 whole entry)

MV4-11 [19] = assay: Induction of apoptosis in human MV4-11 cells assessed as early apoptotic cells at 70 nM measured after 48 hrs by Annexin V/FITC-PI staining based flowcytometry assay (reference value: 2.99%); type: functional
MV4-11 [20] = assay: Induction of apoptosis in human MV4-11 cells assessed as early apoptotic cells at 600 nM measured after 48 hrs by Annexin V/FITC-PI staining based flowcytometry assay (reference value: 2.99%); type: functional
MV4-11 [21] = assay: Induction of apoptosis in human MV4-11 cells assessed as late apoptotic cells at 200 nM measured after 48 hrs by Annexin V/FITC-PI staining based flowcytometry assay (reference value: 5.95%); type: functional
MV4-11 [22] = assay: Induction of apoptosis in human MV4-11 cells assessed as late apoptotic cells at 600 nM measured after 48 hrs by Annexin V/FITC-PI staining based flowcytometry assay (reference value: 5.95%); type: functional
MV4-11 [23] = assay: Cytotoxicity against human MV4-11 cells assessed as cell viability measured after 72 hrs by MTS assay; type: functional, cell-based; conditions: MV4-11, 72 h; in short: as §1
MV4-11 [24] = assay: Cell cycle arrest in human MV4-11 cells assessed as accumulation at G1 phase at 200 nM measured after 24 hrs by PI staining based flow cytometry assay; type: functional; in short: as §3
[25] = Homo sapiens, MV4-11, read-out: Activity

`C[C@@H]1OCC2(CCN(c3cnc(Sc4cccc(NC(=O)CCC(=O)NCCOCCOCCOCCNc5cccc6c5C(=O)N(C5CCC(=O)NC5=O)C6=O)c4Cl)c(N)n3)CC2)[C@@H]1N` (stereo not given in full) gave an Activity [1] of 28%.

For `C[C@@H]1OCC2(CCN(c3cnc(Sc4cccc(NC(=O)CCC(=O)NCCCCCCCCCCCCNc5cccc6c5C(=O)N(C5CCC(=O)NC5=O)C6=O)c4Cl)c(N)n3)CC2)[C@@H]1N` (stereo not given in full), the Activity [1] was 18%.

With `C[C@@H]1OCC2(CCN(c3cnc(Sc4cccc(NC(=O)CCC(=O)NCCCOCCOCCOCCCNc5cccc6c5C(=O)N(C5CCC(=O)NC5=O)C6=O)c4Cl)c(N)n3)CC2)[C@@H]1N` (stereo not given in full) the Activity (MV4-11 [2]) was 7.23%, the IC50 (MV4-11 [3]) was 207 nM and the Activity [4] was > 50%. The IC50 [5] was 202 nM, the Activity (MV4-11 [6]) was 0.39% and the IC50 (MV4-11 [7]) was 2630 nM. For the same compound, the Activity [1] was 46%, the DC50 [8] was 6.02 nM and the viability at 0.6 µM (MV4-11 [9]; [25]) was 76.9%. The Activity (MV4-11 [10]) was 0.907%, the viability at 0.07 µM (MV4-11 [11]; [25]) was 87.5% and the Activity [12] was > 90%. It also gave a viability at 0.2 µM (MV4-11 [13]; [25]) of 81%, an Activity (MV4-11 [14]) of 8.01% and an Activity (MV4-11 [15]) of 0.175%. For the same compound, the Activity [16] was “Dose-Dependent Effect”, the Activity (MV4-11 [17]) was “Dose-Dependent Effect” and the Activity [18] was “inactive”. The Activity (MV4-11 [19]) was 4.76%, the Activity (MV4-11 [20]) was 7.88% and the Activity (MV4-11 [21]) was 11.3%. For the same compound, the Activity (MV4-11 [22]) was 14.3% and the IC50 (MV4-11 [23]) was 207 nM.

In the case of `C[C@@H]1OCC2(CCN(c3cnc(Sc4cccc(NC(=O)CCC(=O)NCCCCCCCCCCNc5cccc6c5C(=O)N(C5CCC(=O)NC5=O)C6=O)c4Cl)c(N)n3)CC2)[C@@H]1N` (stereo not given in full), the Activity [1] is reported as 0%.

In the case of `C[C@@H]1OCC2(CCN(c3cnc(Sc4cccc(NC(=O)CCC(=O)NCCOCCOCCOCCNc5ccc6c(c5)C(=O)N(C5CCC(=O)NC5=O)C6=O)c4Cl)c(N)n3)CC2)[C@@H]1N` (stereo not given in full), the Activity [1] is reported as < 5%.

For `C[C@@H]1OCC2(CCN(c3cnc(Sc4cccc(NC(=O)CCC(=O)NCCCCCCCCCCCCCNc5cccc6c5C(=O)N(C5CCC(=O)NC5=O)C6=O)c4Cl)c(N)n3)CC2)[C@@H]1N` (stereo not given in full), the Activity [1] was 8%.

In the case of `C[C@@H]1OCC2(CCN(c3cnc(Sc4cccc(NC(=O)CCC(=O)NCCCCCCCCNc5cccc6c5C(=O)N(C5CCC(=O)NC5=O)C6=O)c4Cl)c(N)n3)CC2)[C@@H]1N` (stereo not given in full), the Activity [1] is reported as 22%.

In the case of `CC1(N)CCN(c2cnc(-c3cccc(Cl)c3Cl)c(N)n2)CC1`, the Activity (MV4-11 [2]) is reported as 4.68%, the IC50 (MV4-11 [3]) is reported as 475 nM and the Activity (MV4-11 [6]) is reported as 0.099%. The IC50 (MV4-11 [7]) was 803 nM, the Activity (MV4-11 [9]) was 86.5% and the Activity (MV4-11 [10]) was 0.098%. The Activity (MV4-11 [11]) was 94%, the Activity (MV4-11 [13]) was 88.5% and the Activity (MV4-11 [24]) was “Active”. It also gave an Activity (MV4-11 [14]) of 4.52%, an Activity (MV4-11 [15]) of 0.078% and an Activity (MV4-11 [19]) of 3.98%. The Activity (MV4-11 [20]) was 5.08%, the Activity (MV4-11 [21]) was 6.43% and the Activity (MV4-11 [22]) was 7.74%. For the same compound, the IC50 (MV4-11 [23]) was 572 nM.
